Assay results taken from ChEMBL document CHEMBL3286354, “9- and 11-Substituted 4-azapaullones are potent and selective inhibitors of African trypanosoma” (Eur J Med Chem, 2014).

How the values were obtained:
[1] = Toxicity in mouse macrophages at 48 uM after 24 hrs by xCELLingence assay relative to control; assay type: cell-based; conditions: macrophage
In short: (§1)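 Mouse bone marrow-derived macrophages were seeded at 7.5×10^4 per well in DMEM with 2 mM L-glutamine and 10% heat-inactivated FCS for 24 h. They were then exposed for 24 h to each compound at its highest soluble concentration. Impedance (cell index) was read every 30 min. % toxicity = 100 − (cell index compound / cell index medium × 100).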

[2] = molecular target: T1, Trypanothione synthetase (Trypanosoma brucei brucei) (UniProt Q86MC2); assay: Inhibition of Trypanosoma brucei brucei trypanothione synthetase assessed as residual activity at 30 uM after 15 mins incubation by Biomol Green phosphate release absorbance assay
T1 sequence (whole entry): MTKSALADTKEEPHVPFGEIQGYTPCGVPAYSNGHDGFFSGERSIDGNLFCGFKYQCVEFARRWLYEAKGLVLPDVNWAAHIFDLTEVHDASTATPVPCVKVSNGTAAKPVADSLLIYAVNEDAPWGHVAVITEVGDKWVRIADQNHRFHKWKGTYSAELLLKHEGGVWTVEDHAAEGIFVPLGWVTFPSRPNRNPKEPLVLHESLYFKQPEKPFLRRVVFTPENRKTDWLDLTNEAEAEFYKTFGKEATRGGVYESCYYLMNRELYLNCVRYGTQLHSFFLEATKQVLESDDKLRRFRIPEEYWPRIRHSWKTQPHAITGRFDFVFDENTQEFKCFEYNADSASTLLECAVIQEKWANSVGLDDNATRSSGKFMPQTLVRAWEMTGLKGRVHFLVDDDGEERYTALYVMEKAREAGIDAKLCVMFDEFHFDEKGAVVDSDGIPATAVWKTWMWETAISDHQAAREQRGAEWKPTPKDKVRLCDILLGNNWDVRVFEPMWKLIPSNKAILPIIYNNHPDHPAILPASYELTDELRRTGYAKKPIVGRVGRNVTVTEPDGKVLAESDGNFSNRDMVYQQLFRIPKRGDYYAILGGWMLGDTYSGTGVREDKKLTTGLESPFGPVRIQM

[3] = system: Trypanosoma brucei brucei; assay: Antitrypanosomal activity against Trypanosoma brucei brucei 427 assessed as viability at 5 uM after 24 hrs by Flow cytometry relative to control; assay type: functional
In short: (§2)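 Single-concentration primary screen on infective T. b. brucei 427, seeded at 5×10^5 cells/mL in HMI-9/10% FBS, 37 °C, 5% CO2, for 24 h. Live cells were counted by flow cytometry with propidium iodide gating over a fixed 60 s acquisition. % viability is relative to the DMSO proliferation control. Triplicates; error as 2 SD.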

[4] = system: Trypanosoma brucei brucei; assay: Antitrypanosomal activity against Trypanosoma brucei brucei 427 assessed as viability at 30 uM after 24 hrs by Flow cytometry relative to control; assay type: functional; in short: as §2
[5] = Toxicity in mouse macrophages at 29 uM after 24 hrs by xCELLingence assay relative to control; assay type: cell-based; conditions: macrophage; in short: as §1
[6] = Toxicity in mouse macrophages at 54 uM after 24 hrs by xCELLingence assay relative to control; assay type: cell-based; conditions: macrophage; in short: as §1
[7] = system: Trypanosoma brucei brucei; assay: Antitrypanosomal activity against Trypanosoma brucei brucei 427 assessed as viability after 24 hrs by Flow cytometry; assay type: functional, organism-based; conditions: Trypanosoma brucei, 427, 24 h
In short: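 Infective bloodstream T. b. brucei 427 (cell line 449 carrying a redox biosensor) in HMI-9 with 10% FBS at 37 °C, 5% CO2. Cells were seeded at 5×10^5 cells/mL with two-fold serial dilutions from DMSO stocks and incubated 24 h. Viability was by propidium iodide exclusion flow cytometry. EC50 came from a sigmoidal Boltzmann fit or non-linear extrapolation, with error as 2 SD.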

[8] = Toxicity in mouse macrophages at 24 uM after 24 hrs by xCELLingence assay relative to control; assay type: cell-based; conditions: macrophage; in short: as §1
[9] = Toxicity in mouse macrophages at 58 uM after 24 hrs by xCELLingence assay relative to control; assay type: cell-based; conditions: macrophage; in short: as §1
[10] = Toxicity in mouse macrophages at 5 uM after 24 hrs by xCELLingence assay relative to control; assay type: cell-based; conditions: macrophage; in short: as §1
[11] = molecular target: Glycogen synthase kinase-3 (Sus scrofa, UniProt B2LUN4+I6LNT8); assay: Inhibition of pig brain GSK-3alpha/beta using GS-1 peptide substrate
In short: (§3)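 Radiometric kinase assays in buffer A (10 mM MgCl2, 1 mM EGTA, 1 mM DTT, 25 mM Tris-HCl pH 7.5, heparin) or buffer B, with ATP, 30 min at 30 °C. Products were captured on P81 phosphocellulose, washed in 1% phosphoric acid and scintillation counted. Activity is % of the uninhibited control. Substrates: histone H1 for CDK2/CDK5 (BSA added for CDK5), CDK7/9-Tide for CDK9, RS peptide for DYRK1A/CLK1, GS-1 for GSK-3, CKS peptide for CK1.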

[12] = molecular target: Cyclin-dependent kinase 2/cyclin E1 (Homo sapiens, UniProt P24941); assay: Inhibition of human recombinant CDK2/cyclin E; assay type: protein-complex assay; in short: as §3
[13] = molecular target: Dual specificity tyrosine-phosphorylation-regulated kinase 1A (Homo sapiens, UniProt Q13627); assay: Inhibition of human recombinant DYRK1A; in short: as §3
[14] = molecular target: CDK9/cyclin T1 (Homo sapiens, UniProt P50750); assay: Inhibition of human recombinant CDK9/cyclin T; assay type: protein-complex assay; in short: as §3
CDK9/cyclin T1, sequence (O60563 whole entry): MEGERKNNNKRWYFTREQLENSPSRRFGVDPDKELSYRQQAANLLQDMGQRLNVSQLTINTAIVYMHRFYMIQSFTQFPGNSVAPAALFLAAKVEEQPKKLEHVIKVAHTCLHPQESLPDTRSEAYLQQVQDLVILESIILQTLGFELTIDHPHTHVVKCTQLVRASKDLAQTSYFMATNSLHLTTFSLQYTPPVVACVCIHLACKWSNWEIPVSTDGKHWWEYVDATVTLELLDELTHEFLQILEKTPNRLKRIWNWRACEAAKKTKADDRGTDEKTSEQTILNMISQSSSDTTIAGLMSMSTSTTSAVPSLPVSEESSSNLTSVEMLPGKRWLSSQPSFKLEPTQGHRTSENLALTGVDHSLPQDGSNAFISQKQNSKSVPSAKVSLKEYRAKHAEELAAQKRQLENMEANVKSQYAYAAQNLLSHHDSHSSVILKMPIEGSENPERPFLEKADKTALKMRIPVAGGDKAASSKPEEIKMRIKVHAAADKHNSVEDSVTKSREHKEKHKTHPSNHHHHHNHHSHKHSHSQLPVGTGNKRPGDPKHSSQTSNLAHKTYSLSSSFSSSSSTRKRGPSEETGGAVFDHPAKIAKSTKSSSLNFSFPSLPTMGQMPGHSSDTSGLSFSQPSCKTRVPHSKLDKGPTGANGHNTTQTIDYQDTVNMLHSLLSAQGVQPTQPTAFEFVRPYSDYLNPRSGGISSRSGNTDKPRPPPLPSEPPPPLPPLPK
CDK9/cyclin T1, sequence (P50750 whole entry): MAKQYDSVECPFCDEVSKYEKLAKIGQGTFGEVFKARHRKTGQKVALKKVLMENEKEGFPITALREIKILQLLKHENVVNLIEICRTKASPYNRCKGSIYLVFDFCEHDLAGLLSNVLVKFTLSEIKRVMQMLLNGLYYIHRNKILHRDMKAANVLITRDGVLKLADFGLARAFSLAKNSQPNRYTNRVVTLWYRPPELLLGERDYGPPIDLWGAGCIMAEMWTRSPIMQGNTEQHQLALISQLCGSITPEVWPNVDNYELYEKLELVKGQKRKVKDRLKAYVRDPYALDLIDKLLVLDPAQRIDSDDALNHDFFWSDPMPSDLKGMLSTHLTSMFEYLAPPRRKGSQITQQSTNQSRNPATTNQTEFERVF

[15] = molecular target: Dual specificity protein kinase CLK1 (Mus musculus, UniProt P22518); assay: Inhibition of mouse recombinant CLK1; in short: as §3
Dual specificity protein kinase CLK1, sequence (P22518 whole entry): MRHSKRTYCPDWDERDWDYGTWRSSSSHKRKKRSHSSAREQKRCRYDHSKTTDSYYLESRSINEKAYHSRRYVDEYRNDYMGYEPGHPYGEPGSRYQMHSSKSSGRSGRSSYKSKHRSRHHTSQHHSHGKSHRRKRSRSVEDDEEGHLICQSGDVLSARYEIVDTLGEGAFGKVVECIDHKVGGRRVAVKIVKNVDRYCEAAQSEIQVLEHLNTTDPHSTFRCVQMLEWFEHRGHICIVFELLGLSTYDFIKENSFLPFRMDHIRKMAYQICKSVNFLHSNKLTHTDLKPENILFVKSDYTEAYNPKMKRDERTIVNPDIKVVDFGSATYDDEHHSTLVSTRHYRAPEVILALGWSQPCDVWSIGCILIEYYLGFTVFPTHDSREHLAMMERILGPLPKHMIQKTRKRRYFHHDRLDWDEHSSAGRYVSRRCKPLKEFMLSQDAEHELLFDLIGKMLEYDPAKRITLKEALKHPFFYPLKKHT

[16] = molecular target: Cyclin-dependent kinase 5/CDK5 activator 1 (Homo sapiens, UniProt Q00535); assay: Inhibition of human recombinant CDK5/p25; assay type: protein-complex assay; in short: as §3
Cyclin-dependent kinase 5/CDK5 activator 1, sequence (Q00535 whole entry): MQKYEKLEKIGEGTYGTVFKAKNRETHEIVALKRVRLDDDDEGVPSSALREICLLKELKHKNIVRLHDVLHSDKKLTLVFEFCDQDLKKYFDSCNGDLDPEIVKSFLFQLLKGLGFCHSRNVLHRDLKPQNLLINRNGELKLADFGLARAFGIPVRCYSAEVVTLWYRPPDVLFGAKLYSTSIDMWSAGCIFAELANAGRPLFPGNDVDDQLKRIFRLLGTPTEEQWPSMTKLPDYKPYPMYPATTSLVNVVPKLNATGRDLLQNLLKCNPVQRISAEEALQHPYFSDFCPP
Cyclin-dependent kinase 5/CDK5 activator 1, sequence (Q15078 whole entry, further chain): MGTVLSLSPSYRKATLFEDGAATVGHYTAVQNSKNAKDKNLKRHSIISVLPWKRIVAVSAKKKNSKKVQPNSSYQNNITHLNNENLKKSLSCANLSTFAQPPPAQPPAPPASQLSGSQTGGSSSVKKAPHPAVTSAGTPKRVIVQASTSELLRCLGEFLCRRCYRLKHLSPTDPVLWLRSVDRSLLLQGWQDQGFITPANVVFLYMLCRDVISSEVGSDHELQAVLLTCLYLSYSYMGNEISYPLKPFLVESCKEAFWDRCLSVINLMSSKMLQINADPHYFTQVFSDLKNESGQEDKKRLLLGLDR

[17] = Inhibition of starfish CDK1/cyclinB using histone H1 substrate
[18] = Toxicity in mouse macrophages at 60 uM after 24 hrs by xCELLingence assay relative to control; assay type: cell-based; conditions: macrophage; in short: as §1
[19] = Inhibition of pig brain CK1 delta/epsilon using CKS peptide substrate; design: species or system Sus scrofa; in short: as §3
[20] = Toxicity in mouse macrophages at 12 uM after 24 hrs by xCELLingence assay relative to control; assay type: cell-based; conditions: macrophage; in short: as §1
[21] = Toxicity in mouse macrophages at 59 uM after 24 hrs by xCELLingence assay relative to control; assay type: cell-based; conditions: macrophage; in short: as §1
[22] = Toxicity in mouse macrophages at 56 uM after 24 hrs by xCELLingence assay relative to control; assay type: cell-based; conditions: macrophage; in short: as §1
[23] = Toxicity in mouse macrophages at 10 uM after 24 hrs by xCELLingence assay relative to control; assay type: cell-based; conditions: macrophage; in short: as §1
[24] = Toxicity in mouse macrophages at 26 uM after 24 hrs by xCELLingence assay relative to control; assay type: cell-based; conditions: macrophage; in short: as §1

## O=C1Cc2c([nH]c3ccc(/C=C/C(=O)c4ccc(Cl)cc4)cc23)-c2cccnc2N1
[1]
  Activity: 4.73%
[2]
  Activity: 79.8%
[3]
  Activity: 38.4%

## COc1ccc(C(=O)/C=C/c2cccc3c4c([nH]c23)-c2cccnc2NC(=O)C4)cc1
[1]
  Activity: 16.5%
[2]
  Activity: 80.4%
[4]
  Activity: 79.9%

## O=C(/C=C/c1ccc2[nH]c3c(c2c1)CC(=O)Nc1ncccc1-3)NCc1ccccc1
[5]
  Activity: < 0%
[2]
  Activity: 67.5%
[3]
  Activity: 12.1%

## O=C1Cc2c([nH]c3ccc(/C=C/C(=O)c4ccco4)cc23)-c2cccnc2N1
[6]
  Activity: 17.6%
[2]
  Activity: 90.2%
[4]
  Activity: 21.9%

## O=C(/C=C/c1cccc2c3c([nH]c12)-c1cccnc1NC(=O)C3)NCc1ccccc1
[7]
  EC50: 0.45 µM
[2]
  Activity: 81.8%
[8]
  Activity: 4.16%
[3]
  Activity: < 10%

## O=C(/C=C/c1ccc2[nH]c3c(c2c1)CC(=O)Nc1ncccc1-3)Nc1ccccc1
[7]
  EC50: 2.5 µM
[2]
  Activity: 68.1%
[9]
  Activity: < 0%
[3]
  Activity: < 10%

## O=C1Cc2c([nH]c3c(I)cccc23)-c2cccnc2N1
[2]
  Activity: 112%
[4]
  Activity: 61.3%
[10]
  Activity: 4.4%

## O=C(/C=C/c1cccc2c3c([nH]c12)-c1cccnc1NC(=O)C3)Nc1ccccc1
[11]
  IC50: > 10 µM
[7]
  EC50: 0.12 µM
[12]
  IC50: > 10 µM
[13]
  IC50: > 10 µM
[2]
  Activity: 94.6%
[14]
  IC50: > 10 µM
[15]
  IC50: > 10 µM
[16]
  IC50: > 10 µM
[17]
  IC50: > 10 µM
[3]
  Activity: < 10%
[18]
  Activity: 74.7%
[19]
  IC50: 0.49 µM

## COc1ccc(C(=O)/C=C/c2ccc3[nH]c4c(c3c2)CC(=O)Nc2ncccc2-4)cc1
[2]
  Activity: 77.6%
[20]
  Activity: 20.3%
[3]
  Activity: 44.5%

## O=C1Cc2c([nH]c3c(/C=C/C(=O)c4ccc(Cl)cc4)cccc23)-c2cccnc2N1
[2]
  Activity: 73.2%
[20]
  Activity: 9.2%
[3]
  Activity: 74.6%

## CCN(CC)C(=O)/C=C/c1ccc2[nH]c3c(c2c1)CC(=O)Nc1ncccc1-3
[21]
  Activity: < 0%
[2]
  Activity: 91.5%
[4]
  Activity: 22.1%

## CCN(CC)C(=O)/C=C/c1cccc2c3c([nH]c12)-c1cccnc1NC(=O)C3
[22]
  Activity: < 0%
[2]
  Activity: 102%
[4]
  Activity: 81.6%

## O=C1Cc2c([nH]c3ccc(I)cc23)-c2cccnc2N1
[23]
  Activity: 12.3%
[2]
  Activity: 96.7%
[4]
  Activity: 72.1%

## O=C1Cc2c([nH]c3ccc(/C=C/C(=O)c4ccccc4)cc23)-c2cccnc2N1
[2]
  Activity: 61.9%
[24]
  Activity: 7.6%
[3]
  Activity: 54%

## O=C1Cc2c([nH]c3c(/C=C/C(=O)c4ccccc4)cccc23)-c2cccnc2N1
[11]
  IC50: > 10 µM
[7]
  EC50: 0.18 µM
[12]
  IC50: > 10 µM
[13]
  IC50: > 10 µM
[2]
  Activity: 91.1%
[14]
  IC50: > 10 µM
[24]
  Activity: 28.3%
[15]
  IC50: > 10 µM
[16]
  IC50: > 10 µM
[17]
  IC50: > 10 µM
[3]
  Activity: < 10%
[19]
  IC50: > 10 µM
